The source made the active and inactive calls. The calls are words filed in the database; no cut-off is given here.
Tests used:
Assay type in all cases: functional
[1] = system: Staphylococcus aureus; experiment: Antimicrobial activity against multidrug-resistant Staphylococcus aureus after 18 hrs by MTT dye based TLC assay
Outline: (§1)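 Overlay TLC bioautography: samples applied to TLC plates and overlaid with the bacterial culture. The panel covered three S. aureus strains and one E. coli strain. Activity is read as minimum inhibitory quantity (MIQ, μg per spot).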

[2] = system: Staphylococcus aureus; experiment: Antimicrobial activity against methicillin-resistant Staphylococcus aureus ATCC BAA1026 after 18 hrs by MTT dye based TLC assay; outline: as §1
[3] = system: Staphylococcus aureus; experiment: Antimicrobial activity against methicillin-sensitive Staphylococcus aureus ATCC 29213 after 18 hrs by MTT dye based TLC assay
Outline: (§2)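 Overlay TLC bioautography: compounds applied on TLC plates and overlaid with the bacterial culture. Activity is reported as the minimum inhibitory quantity (MIQ), in μg of compound.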

[4] = system: Escherichia coli; experiment: Antimicrobial activity against Escherichia coli ATCC 25922 after 18 hrs by MTT dye based TLC assay; outline: as §2

| Structure (SMILES) | Activity [1] | Activity [2] | Activity [3] | Activity [4] | MIC [3] | MIC [1] | MIC [2] |
| --- | --- | --- | --- | --- | --- | --- | --- |
| COC1=C(Br)[C@@H](O)[C@]2(C=C1Br)CC(C(=O)NCCCC(=O)O)=NO2 | Active | Active | Active | inactive | – | – | – |
| COC1=C(Br)[C@@H](O)[C@]2(C=C1Br)CC(C(=O)NCCCOc1c(Br)cc(CC(N)C(=O)O)cc1Br)=NO2 (some centres not stated) | Active | Active | Active | inactive | – | – | – |
| COc1ccc(C/C(=N\O)C(=O)NCCc2cc(Br)c(OCCCN(C)C)c(Br)c2)cc1Br | Active | Active | Active | inactive | – | – | – |
| COC1=C(Br)[C@@H](O)[C@]2(C=C1Br)CC(C(=O)NCCc1cc(Br)c(O)c(Br)c1)=NO2 | Active | Active | – | inactive | 0.31 µg | – | – |
| COC1=C(Br)[C@@H](O)[C@]2(C=C1Br)CC(C(=O)NCCCOc1c(Br)cc(C/C(=N\O)C(=O)NCCc3cnc(N)[nH]3)cc1Br)=NO2 | Active | Active | Active | inactive | – | – | – |
| COC1=C(Br)[C@@H](O)[C@]2(C=C1Br)CC(C(=O)NCCCOc1c(Br)cc(CCN)cc1Br)=NO2 | Active | Active | Active | inactive | – | – | – |
| CN[C@H](CC(C)C)C(=O)N[C@H]1C(=O)N[C@@H](CC(N)=O)C(=O)N[C@H]2C(=O)N[C@H]3C(=O)N[C@H](C(=O)N[C@H](C(=O)O)c4cc(O)cc(O)c4-c4cc3ccc4O)[C@H](O)c3ccc(c(Cl)c3)Oc3cc2cc(c3O[C@@H]2O[C@H](CO)[C@@H](O)[C@H](O)[C@H]2O[C@H]2C[C@](C)(N)[C@H](O)[C@H](C)O2)Oc2ccc(cc2Cl)[C@H]1O [VANCOMYCIN] | – | – | – | – | – | 0.63 µg | 0.63 µg |
| COC1=C(Br)[C@@H](O)[C@]2(C=C1Br)CC(C(N)=O)=NO2 | Active | Active | Active | inactive | – | – | – |
| COC1=C(Br)[C@@H](O)[C@]2(C=C1Br)CC(C(=O)NCCc1ccc(O)c(Br)c1)=NO2 | Active | Active | – | inactive | 0.31 µg | – | – |
| CNCCCOc1c(Br)cc(CCNC(=O)/C(Cc2ccc(OC)c(Br)c2)=N/O)cc1Br | Active | Active | Active | inactive | – | – | – |
| CCOC1(CCCNC(=O)C2=NO[C@@]3(C=C(Br)C(OC)=C(Br)[C@H]3O)C2)N=C(N)NC1=O (mixture of isomers) | Active | Active | Active | inactive | – | – | – |
